C2C12 statin: protects C2C12 myotubes from simvastatin toxicity. hit rate 0.78% among 330,000. rescue of ATP level, % at 7.49 µM. ATP luminescence, 48 h; scaled: DMSO 0, geranylgeraniol control 100;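 active means mean ATP rescue above about 67%, or every replicate alone reaching that limit, limit read from the data, passing the limit was not always enough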;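 further: myotubes were challenged with 10 µM simvastatin during compound exposure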
Efflux pump inh: antifungal efflux pump inhibition, Nile Red retention; S. cerevisiae Candida pump triplex; inhibition, % at 10 µM; hit rate 0.44% among 330,000; AID 485275;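 active means plate passing quality check with inhibition over a set limit, or well fluorescence over plate mean plus 4 SD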;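 further: Nile Red retained in pooled yeast measured as flow cytometry median fluorescence; 0% = buffer negative control and 100% = Enniatin B positive control; higher means more Nile Red kept so more efflux inhibition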
SUMO Mot1 rescue: inhibitors of SUMOylation pathway: yeast Mot1-301 growth rescue; S. cerevisiae Mot1-301 growth rescue, ATP luminescence, 38.5C; percent above DMSO median, 100 means doubled; growth rescue, % at 18.8 µM; hit rate 1% among 320,000; AID 2716;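 active means every valid replicate shows activation above 250% relative to neutral control wells; inactive means the rest, any valid replicate at or below 250%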;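 further: OY570 slx delta 5 strain wells were the positive control but not used for scaling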
Cneo AK release: causes C. neoformans cell lysis. adenylate kinase release luminescence, 4 h; normalised: neutral wells 0, clomiphene wells 100. lysis activity, % at 15 µM. AID 651654. hit rate 0.2% among 360,000;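 active means mean lysis activity across replicates of at least 80%, whatever share of replicates individually reach that level; inactive means mean lysis activity below 80%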
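read-out = cell lysis signal | test system = log-phase Cryptococcus neoformans yeast cells | input = cells at 5 × 10^6 per mL | medium = fresh YPD growth medium | signal = luminescent adenylate kinase detection reagent | timing = 4 h at 37 °C static, read 1 h later | dosing = single dose | controls = Clomiphene as positive lysis control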
Yeast Mot1 SUMO: SUMO pathway inhibitors in yeast Mot1-301 growth; shares compounds with SUMO Mot1 rescue; S. cerevisiae Mot1-301 galactose growth, ATP luminescence, 24 h; -100 = growth of slx-deleted rescue strain; 2,300 tested, under 10 active; growth activity, percent, % at 42 µM;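 active means Signal drops as the depositor expects, and the fitted half-maximal dose is no more than ten times the top valid tested dose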;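 further: more negative values mean stronger growth rescue toward the control strain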
* = called active by the depositor; ? = inconclusive; . = no result given; + = active, no number; ! = not active in a repeat; [ ] = another dose, or the depositor's remark. Rows were chosen to be rich in hits. Some 1.8% of all compounds tested hit in one or more screens of this group.

SMILES | C2C12 statin | Efflux pump inh | SUMO Mot1 rescue | Cneo AK release | Yeast Mot1 SUMO
Cc1ccc(S(=O)(=O)N(C)C[C@H]2Oc3ccc(NC(=O)Cc4cn(C)c5ccccc45)cc3C(=O)N([C@H](C)CO)C[C@H]2C)cc1 | 4 | . | . | -1 | .
COc1ccc2c(c1)c(CC(=O)OCC(N)=O)c(C)n2C(=O)c1ccc(Cl)cc1 | -22 | 0 | 674* | -3 | 0
Cc1ccc(C(C(=O)NC(C)(C)C)N(Cc2ccc3c(c2)OCO3)C(=O)c2ccc(CN3CCOCC3)o2)o1 (centres undefined) | . | 0 | -14 | . | .
CN/C(=C/[N+](=O)[O-])NCCSCc1ccc(CN(C)C)o1 | -1 | 0 | 860*! | 0 | 0
Cc1ccnc(NC(=O)Cc2ccc(F)cc2)n1 | -10 | 0 | -14 | . | .
O=S(=O)(Nn1c(O)c(C=C2N=c3ccccc3=N2)sc1=S)c1ccccc1 | 8 | 0 | 908* | -4 | 1
Cc1ccc(C(=O)Nc2c[nH]c(=O)[nH]c2=O)cc1 | 2 | 0 | -15 | 11 | .
O=C(CCSc1nnnn1-c1ccccc1)N1CCOCC1 | . | 0 | 688* | -3 | 1
O=C(COc1ccccc1)Nc1ccc(OC(F)(F)C(F)F)c(NC(=O)COc2ccccc2)c1 | . | 0 | 961* | 7 | 0
CN1CCN(CCC(=O)Nc2ccc3c(c2)OCO3)CC1 | -9 | 0 | 4 | 2 | .
CC1Cc2ccccc2N1C(=O)CN1C(=O)COc2ccccc21 (centres undefined) | 7 | 0 | 9 | 0 | .
COc1cc(S(=O)(=O)N2CCN(c3ccccc3)CC2)ccc1F | . | 0 | 647* | . | 0
Cc1cc2c3c(c1)C1(C(=O)N3C(C)(C)CC2C)C(C#N)=C(N)Oc2cc(O)ccc21 (centres undefined) | . | 1 | -15 | 1 | .
CCOc1ccccc1N(C(=O)c1snc(C(N)=O)c1N)C(CC)C(=O)NC1CCCC1 (centres undefined) | -27 | 0 | 578* | 0 | 0
O=CNCCCc1nc2ccccc2n1CCc1ccccc1 | -26 | 0 | + | 1 | 0
COc1ccc(-c2noc(Cc3ccccc3OC)n2)cc1 | 24 | 0 | 80 | -4 | .
Cc1nn(-c2ccccc2)c(Cl)c1C(=O)Nc1nnc(C2CCCCC2)s1 | . | 0 | 151 | 3 | .
CCOC(=O)N1CCN(C(=O)c2ccccc2-c2ccccc2)CC1 | -72 | 0 | 436* | -2 | 0
C[C@H]1CN([C@@H](C)CO)C(=O)c2cc(-c3cccc(F)c3)cnc2O[C@H]1CN(C)S(=O)(=O)c1cccc(F)c1 | 4 | . | . | -1 | .
O=C(O)c1ccccc1-c1ccc(/C=c2\sc3nc4cc(Br)cnc4n3c2=O)o1 | 16 | 0 | 6 | -2 | .
Cc1ccccc1C(=O)Oc1ccccc1N1C(=O)C2CC=CCC2C1=O (centres undefined) | . | -1 | 89 | . | .
O=C1NC2(CCCCC2)NN1c1ccccc1 | 11 | 0 | 479* | 2 | 1
CC(C)C(=O)Nc1sc2c(c1-c1nc3ccccc3[nH]1)CCCC2 | . | 0 | 83 | . | .
COc1ccc(/C=C2\SC(=S)N(CCCC(=O)Nc3cc(C)on3)C2=O)cc1OC | 10 | 1 | + | 1 | 0
CCOc1ccc(-n2c(SCC(=O)Nc3ccc4c(c3)OCO4)nc3ccccc3c2=O)cc1 | . | 0 | -11 | 2 | .
SMILES | C2C12 statin | Efflux pump inh | SUMO Mot1 rescue | Cneo AK release | Yeast Mot1 SUMO
CCc1ccc(NC(=O)N2CCC(c3ccccc3)C2)cc1 (centres undefined) | . | 0 | 929* | -11 | 0
Cc1cc(C)c(NC(=O)CNC(=O)c2cc([N+](=O)[O-])ccc2N2CCOCC2)c(C)c1 | . | 0 | 507* | . | 0
Cc1cccc(N2CCN(CCCNC(=O)c3ccc(NC(=O)C4=CSCCO4)cc3)CC2C)c1 (centres undefined) | 7 | 0 | 445* | -4 | 0
O=C(/C=C/c1cccs1)N1CCC2(CC1)Oc1ccc(F)cc1C(=O)C21CC(c2ccc(Cl)cc2)=NO1 (centres undefined) | -6 | 0 | -11 | 2 | .
CCN(CC)CCCNc1nc2ccccc2c2nc(-c3ccncc3)nn12 | ? | 0 | 10 | -1 | .
O=C(NCc1cccnc1)C1CCN(S(=O)(=O)c2cccnc2)CC1 | 8 | 0 | + | 1 | -1
Cc1ccc(N(C(=O)Cn2nnc3ccccc32)C(C(=O)NC2CCCCC2)c2cn(C)nc2C)cc1 (centres undefined) | -6 | 0 | 835* | 1 | 0[21 µM]
Cc1ccnc(NC(=O)CNC(=O)c2ccc(Br)o2)c1 | -4 | 0 | 493* | 2 | 0

High-throughput results deposited in PubChem BioAssay by several laboratories.
